Among the data in ChEMBL document CHEMBL4477204, “Tetrahydroisoquinoline-Derived Urea and 2,5-Diketopiperazine Derivatives as Selective Antagonists of the Transient Receptor Potential Melastatin 8 (TRPM8) Channel Receptor and Antiprostate Cancer Agents” (J Med Chem, 2016) are EC50, CLint scaled and IC50 values, retold here.

SMILES strings stand for the structures.

T1 sequence (Q8R455 whole entry): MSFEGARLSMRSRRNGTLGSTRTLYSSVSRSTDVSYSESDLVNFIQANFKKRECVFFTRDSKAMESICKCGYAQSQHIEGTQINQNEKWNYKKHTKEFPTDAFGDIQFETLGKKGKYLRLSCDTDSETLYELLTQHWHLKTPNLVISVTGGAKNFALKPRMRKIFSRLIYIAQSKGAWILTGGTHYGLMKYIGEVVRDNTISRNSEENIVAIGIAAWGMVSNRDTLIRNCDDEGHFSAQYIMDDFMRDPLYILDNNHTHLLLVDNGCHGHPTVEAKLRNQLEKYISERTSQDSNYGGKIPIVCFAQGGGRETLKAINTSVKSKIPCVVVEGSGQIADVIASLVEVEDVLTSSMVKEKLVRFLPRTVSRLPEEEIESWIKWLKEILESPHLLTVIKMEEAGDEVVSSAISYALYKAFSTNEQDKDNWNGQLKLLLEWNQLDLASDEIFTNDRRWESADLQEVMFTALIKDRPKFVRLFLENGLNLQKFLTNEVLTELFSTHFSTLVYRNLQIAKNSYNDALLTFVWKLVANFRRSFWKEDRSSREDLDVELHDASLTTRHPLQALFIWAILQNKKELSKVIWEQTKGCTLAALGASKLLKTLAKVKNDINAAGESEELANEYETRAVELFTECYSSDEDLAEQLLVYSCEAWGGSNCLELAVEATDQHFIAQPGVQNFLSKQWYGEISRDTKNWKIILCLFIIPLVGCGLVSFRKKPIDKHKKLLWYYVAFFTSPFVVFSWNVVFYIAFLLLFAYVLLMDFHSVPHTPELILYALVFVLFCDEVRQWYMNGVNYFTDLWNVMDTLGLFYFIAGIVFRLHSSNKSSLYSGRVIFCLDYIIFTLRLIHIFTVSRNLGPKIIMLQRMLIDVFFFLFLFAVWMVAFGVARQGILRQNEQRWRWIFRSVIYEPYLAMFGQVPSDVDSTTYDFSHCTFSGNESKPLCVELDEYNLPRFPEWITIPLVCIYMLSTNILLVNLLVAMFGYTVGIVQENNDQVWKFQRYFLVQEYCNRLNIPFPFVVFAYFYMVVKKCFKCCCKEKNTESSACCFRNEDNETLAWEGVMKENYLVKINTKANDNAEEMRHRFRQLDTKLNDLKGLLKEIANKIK

In the first data set the target is T1, Transient receptor potential cation channel subfamily M member 8 (Rattus norvegicus, UniProt Q8R455). Description: Agonist activity at recombinant rat TRPM8 expressed in HEK293 cells assessed as increase in intracellular calcium accumulation by Fluo-4-AM probe-based spectrofluorimetric assay. The class given is cell-based. The note with it: hek293. The essentials:
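HEK-293 cells stably expressing rat TRPM8 were loaded with Fluo-4-AM (4 µM, 0.02% Pluronic F-127) for 1 h at 25 °C in serum-free EMEM. They were then washed and suspended in Tyrode's buffer pH 7.4 in a stirred cuvette. [Ca2+]i fluorescence (ex 488/em 516 nm) was read before and after compound addition. Wild-type HEK-293 response was subtracted. Efficacy is expressed versus 4 µM ionomycin; EC50 comes from a sigmoidal fit.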
`COc1cc2c(cc1OC)[C@@H](c1ccc(Oc3ccc([N+](=O)[O-])cc3)cc1)N(C(=O)N1CCc3cc(OC)c(OC)cc3[C@@H]1c1ccc(Oc3ccc([N+](=O)[O-])cc3)cc1)CC2`: the EC50 entry is listed as “Not Active”.

As to `COc1cc2c(cc1OC)C(c1ccc(C(F)(F)F)cc1)N(C(C)=O)CC2` (centres undefined), the EC50 result is “Not Active”.

On to `COc1cc2c(cc1OC)[C@H](c1ccc3ccccc3c1)N(C(=O)N1CCc3cc(OC)c(OC)cc3[C@@H]1c1ccc3ccccc3c1)CC2` (racemic), for which the EC50 result was “Not Active”.

For the compound `COc1cc2c(cc1OC)C(c1ccc([N+](=O)[O-])cc1[N+](=O)[O-])NCC2` (racemic), the EC50 result is “Not Active”.

As for `COc1cc2c(cc1OC)[C@H](c1ccc([N+](=O)[O-])cc1[N+](=O)[O-])N(C(=O)N1CCc3cc(OC)c(OC)cc3[C@@H]1c1ccc([N+](=O)[O-])cc1[N+](=O)[O-])CC2` (racemic), the EC50 result is on record as “Not Active”.

As for `CCC[C@H]1c2cc(OC)c(OC)cc2CCN1C(=O)N1CCc2cc(OC)c(OC)cc2[C@@H]1CCC` (racemic), the EC50 entry is “Not Active”.

Regarding `COc1cc2c(cc1OC)C(c1cccc(-c3cccc([N+](=O)[O-])c3)n1)NCC2` (racemic), the EC50 entry is recorded as “Not Active”.

Take `COc1cc2c(cc1OC)[C@H](c1ccc(Oc3ccc([N+](=O)[O-])cc3)cc1)N(C(=O)N1CCc3cc(OC)c(OC)cc3[C@@H]1c1ccc(Oc3ccc([N+](=O)[O-])cc3)cc1)CC2` (racemic): the EC50 result is recorded as “Not Active”.

Regarding `COc1cc2c(cc1OC)[C@H](c1ccc(C(F)(F)F)cc1)N(C(=O)N1CCc3cc(OC)c(OC)cc3[C@@H]1c1ccc(C(F)(F)F)cc1)CC2` (racemic), the EC50 result is on record as “Not Active”.

Take `COc1ccc(OC)c(C[C@@H]2NC(=O)[C@@H]3Cc4c(OC)ccc(OC)c4[C@@H](/C=C/c4ccccc4)N3C2=O)c1` (racemic): the EC50 entry was “Not Active”.

With `COc1cc2c(cc1OC)[C@H](c1ccc(Br)cc1)N(C(=O)N1CCc3cc(OC)c(OC)cc3[C@@H]1c1ccc(Br)cc1)CC2` (racemic), the EC50 entry is on record as “Not Active”.

`COc1cc2c(cc1OC)[C@H](c1ccccc1Cl)N(C(=O)N1CCc3cc(OC)c(OC)cc3[C@@H]1c1ccccc1Cl)CC2` (racemic): the EC50 entry was “Not Active”.

As to `COc1ccc(CCNC(=O)N2CCc3cc(OC)c(OC)cc3C2c2ccccc2Cl)cc1OC` (racemic), the EC50 entry is “Not Active”.

Regarding `COc1cc2c(cc1OC)[C@H](c1cccc(-c3cccc([N+](=O)[O-])c3)n1)N(C(=O)N1CCc3cc(OC)c(OC)cc3[C@@H]1c1cccc(-c3cccc([N+](=O)[O-])c3)n1)CC2` (racemic), the EC50 result is “Not Active”.

Consider `COc1cc2c(cc1OC)[C@H](c1cccc([N+](=O)[O-])c1)N(C(=O)N1CCc3cc(OC)c(OC)cc3[C@@H]1c1cccc([N+](=O)[O-])c1)CC2` (racemic), for which the EC50 result is on record as “Not Active”.

Regarding `COc1cc(C[C@@H]2NC(=O)[C@H](Cc3cc(OC)c(OC)c(C)c3OC)NC2=O)c(OC)c(C)c1OC` (racemic), the EC50 entry was “Not Active”.

Turning to `COc1c(C)c(OC)c(OC)c2c1C[C@H]1C(=O)N3[C@@H](Cc4c(OC)c(C)c(OC)c(OC)c4[C@@H]3/C=C/c3ccccc3)C(=O)N1[C@H]2/C=C/c1ccccc1` (racemic), the EC50 result is “Not Active”.

With `COc1cc2c(cc1OC)C(c1ccc(Cl)cc1)NCC2` (racemic), the EC50 entry is listed as “Not Active”.

System in a further data set: not listed separately
Description: in vitro. The note with it: C57BL/6, mouse, liver microsomes. A general note: Liver microsomes are vesicles of endoplasmic reticulum, rich in cytochrome P450 enzymes.
A word on the CLint scaled: it is a measure of how fast metabolising enzymes remove a compound, apart from limits set by blood flow. A lower CLint scaled goes with greater metabolic stability. Consider `COc1cc2c(cc1OC)[C@H](c1ccc(C(F)(F)F)cc1)N(C(=O)N1CCc3cc(OC)c(OC)cc3[C@@H]1c1ccc(C(F)(F)F)cc1)CC2` (racemic), for which the CLint scaled at 1 h, 3 µM is 10.1 mL/min/kg.

In turn, `COc1cc2c(cc1OC)[C@H](c1ccc(Br)cc1)N(C(=O)N1CCc3cc(OC)c(OC)cc3[C@@H]1c1ccc(Br)cc1)CC2` (racemic) came in with a CLint scaled at 1 h, 3 µM of 19.1 mL/min/kg.

Take `COc1cc2c(cc1OC)[C@H](c1ccccc1Cl)N(C(=O)N1CCc3cc(OC)c(OC)cc3[C@@H]1c1ccccc1Cl)CC2` (racemic): the CLint scaled at 1 h, 3 µM stood at 52.9 mL/min/kg.

Another data set concerns the target T1, Transient receptor potential cation channel subfamily M member 8. Description: Antagonist activity at recombinant rat TRPM8 expressed in HEK293 cells assessed as inhibition of icilin-induced intracellular calcium accumulation preincubated for 5 mins followed by icilin addition by Fluo-4-AM probe-based spectrofluorimetric assay.
Conditions: not given; call rule not given here
The data set is classed as cell-based. The essentials:
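HEK-293 cells stably expressing the listed TRP channel (human TRPV1; rat TRPM8, TRPA1, TRPV2, TRPV3 or TRPV4) were Fluo-4-AM loaded (4 µM, 1 h, 25 °C) and suspended in Tyrode's buffer pH 7.4. Compound was added 5 min before agonist: icilin 0.25 µM (TRPM8), capsaicin 0.1 µM (TRPV1), AITC 100 µM (TRPA1), LPC 3 µM (TRPV2), thymol 100 µM (TRPV3), 4α-PDD 1 µM (TRPV4). Agonist alone was taken as 100%. IC50 from sigmoidal fit, at least triplicate.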
A general note: Calcium assays in cells follow changes in intracellular calcium, usually with a dye or a luminescent sensor.
As usually defined, the IC50 is the point on the concentration scale where inhibition reaches its midpoint. Turning to `COc1cc2c(cc1OC)[C@@H](c1ccc(Oc3ccc([N+](=O)[O-])cc3)cc1)N(C(=O)N1CCc3cc(OC)c(OC)cc3[C@@H]1c1ccc(Oc3ccc([N+](=O)[O-])cc3)cc1)CC2`, the IC50 is greater than 50 µM.

In the case of `COc1cc2c(cc1OC)C(c1ccc(C(F)(F)F)cc1)N(C(C)=O)CC2` (centres undefined), the IC50 was greater than 50 µM.

Regarding `COc1cc2c(cc1OC)[C@H](c1ccc3ccccc3c1)N(C(=O)N1CCc3cc(OC)c(OC)cc3[C@@H]1c1ccc3ccccc3c1)CC2` (racemic), the IC50 was greater than 50 µM.

As for `COc1cc2c(cc1OC)C(c1ccc([N+](=O)[O-])cc1[N+](=O)[O-])NCC2` (racemic), the IC50 is greater than 50 µM.

In the case of `COc1cc2c(cc1OC)[C@H](c1ccc([N+](=O)[O-])cc1[N+](=O)[O-])N(C(=O)N1CCc3cc(OC)c(OC)cc3[C@@H]1c1ccc([N+](=O)[O-])cc1[N+](=O)[O-])CC2` (racemic), the IC50 is greater than 50 µM.

With `CCC[C@H]1c2cc(OC)c(OC)cc2CCN1C(=O)N1CCc2cc(OC)c(OC)cc2[C@@H]1CCC` (racemic), the IC50 was 8.5 µM.

As to `COc1cc2c(cc1OC)C(c1cccc(-c3cccc([N+](=O)[O-])c3)n1)NCC2` (racemic), the IC50 was greater than 50 µM.

On to `COc1cc2c(cc1OC)[C@H](c1ccc(Oc3ccc([N+](=O)[O-])cc3)cc1)N(C(=O)N1CCc3cc(OC)c(OC)cc3[C@@H]1c1ccc(Oc3ccc([N+](=O)[O-])cc3)cc1)CC2` (racemic), for which the IC50 is greater than 50 µM.

For `COc1cc2c(cc1OC)[C@H](c1ccc(C(F)(F)F)cc1)N(C(=O)N1CCc3cc(OC)c(OC)cc3[C@@H]1c1ccc(C(F)(F)F)cc1)CC2` (racemic), the IC50 amounted to 0.18 µM.

As to `COc1ccc(OC)c(C[C@@H]2NC(=O)[C@@H]3Cc4c(OC)ccc(OC)c4[C@@H](/C=C/c4ccccc4)N3C2=O)c1` (racemic), the IC50 turned out to be 30.6 µM.

For the compound `COc1cc2c(cc1OC)[C@H](c1ccc(Br)cc1)N(C(=O)N1CCc3cc(OC)c(OC)cc3[C@@H]1c1ccc(Br)cc1)CC2` (racemic), the IC50 stood at 2.2 µM.

Consider `COc1cc2c(cc1OC)[C@H](c1ccccc1Cl)N(C(=O)N1CCc3cc(OC)c(OC)cc3[C@@H]1c1ccccc1Cl)CC2` (racemic), for which the IC50 was determined as 19.8 µM.

As for `COc1ccc(CCNC(=O)N2CCc3cc(OC)c(OC)cc3C2c2ccccc2Cl)cc1OC` (racemic), the IC50 was 46.1 µM.

With `COc1cc2c(cc1OC)[C@H](c1cccc(-c3cccc([N+](=O)[O-])c3)n1)N(C(=O)N1CCc3cc(OC)c(OC)cc3[C@@H]1c1cccc(-c3cccc([N+](=O)[O-])c3)n1)CC2` (racemic), the IC50 was 43.7 µM.

For `COc1cc2c(cc1OC)[C@H](c1cccc([N+](=O)[O-])c1)N(C(=O)N1CCc3cc(OC)c(OC)cc3[C@@H]1c1cccc([N+](=O)[O-])c1)CC2` (racemic), the IC50 was 44.4 µM.

On to `COc1cc(C[C@@H]2NC(=O)[C@H](Cc3cc(OC)c(OC)c(C)c3OC)NC2=O)c(OC)c(C)c1OC` (racemic), for which the IC50 is greater than 50 µM.

`COc1c(C)c(OC)c(OC)c2c1C[C@H]1C(=O)N3[C@@H](Cc4c(OC)c(C)c(OC)c(OC)c4[C@@H]3/C=C/c3ccccc3)C(=O)N1[C@H]2/C=C/c1ccccc1` (racemic): the IC50 was determined as 8.8 µM.

With `COc1cc2c(cc1OC)C(c1ccc(Cl)cc1)NCC2` (racemic), the IC50 was greater than 50 µM.
